From ChEMBL document CHEMBL1909555, “Synthesis and antimalarial activity of thioetherhydroxyethylsulfonamides, potential aspartyl protease inhibitors, Part 3” (Eur J Med Chem, 2011)
Converted amounts (≈) assume the structure as drawn.

Key:
Plasmodium falciparum = test: Antimalarial activity against chloroquine resistant, mefloquine sensitive Plasmodium falciparum W2 infected in human erythrocytes by [3H]-hypoxanthine incorporation assay; format: functional, organism-based
[1] = Cytotoxicity against human HepG2 cells after 24 hrs by MTT assay; format: cell-based; details: read-out: LD50
Summary of the method: (§1)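 Trypsinized cells seeded at 5 × 10³/well and allowed to adhere 18 h. Compounds added at varied concentrations for 24 h. MTT then added for 3 h, formazan dissolved in DMSO, absorbance read at 570 and 630 nm. Viability taken as % of untreated control after background subtraction, and LD50 derived.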

[2] = Cytotoxicity against african green monkey BGMK cells after 24 hrs by MTT assay; format: cell-based; details: chlorocebus aethiops, read-out: LD50; summary of the method: as §1

SMILES	IC50 (Plasmodium falciparum) [µg/mL]	CC50 at 24 h [1] [µg/mL]	CC50 at 24 h [2] [µg/mL]
O=[N+]([O-])c1ccc(S(=O)(=O)N[C@@H](Cc2ccccc2)[C@H](O)CSc2ncccn2)cc1	15 (≈ 32.6 µM)	> 200	> 200
CC(C)(C)OC(=O)N[C@@H](Cc1ccccc1)[C@H](O)CSc1ccccn1	31.7 (≈ 84.6 µM)	> 200	> 200
CC(C)(C)OC(=O)N[C@@H](Cc1ccccc1)[C@H](O)CSc1ncccn1	> 50	197 (≈ 525 µM)	170 (≈ 453 µM)
O=S(=O)(N[C@@H](Cc1ccccc1)[C@H](O)CSc1ncccn1)c1ccc(Br)cc1	25 (≈ 50.6 µM)	101 (≈ 204 µM)	99 (≈ 200 µM)
O=[N+]([O-])c1ccc(S(=O)(=O)N[C@@H](Cc2ccccc2)[C@H](O)CSc2ccccn2)cc1	> 50	> 200	> 200
Cc1ccc(S(=O)(=O)N[C@@H](Cc2ccccc2)[C@H](O)CSc2ccccn2)cc1	> 50	191 (≈ 446 µM)	192 (≈ 448 µM)
